Laboratory results reported in ChEMBL document CHEMBL1153963, “Phenanthrene-based tylophorine-1 (PBT-1) inhibits lung cancer cell growth through the Akt and NF-kappaB pathways” (J Med Chem, 2009).
Calls of active or inactive are those of the source. No cut-off for these calls is given here.

Assays:
[1] = Cell cycle arrest in human CL1-0 cells assessed as accumulation at G0/G1 phase after 12 hrs by flow cytometry; assay type: functional, cell-based
Procedure, shortened: (§1)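 CL1-0 cells seeded at 2×10^5 per 60 mm dish, incubated 24 h, then exposed to various drug concentrations for 2, 6, 12, 16 or 24 h. Harvested cells fixed in cold 70% ethanol at 4 °C for 16 h, treated with RNase A (20 µg/mL, 37 °C, 30 min), stained with propidium iodide (50 µg/mL, 4 °C, 30 min), analysed at once by flow cytometry for phase distribution.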

CL1-0 [2] = test: Inhibition of TNF-alpha-induced NF-kappaB transcriptional in human CL1-0 cells by luciferase reporter gene assay; assay type: cell-based
Procedure, shortened: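 CL1-0 cells transiently co-transfected with pNF-κB-Luc (0.2 µg) and pSV-β-galactosidase (1 µg) via lipofectamine; after 20 h switched to serum-free medium, pretreated 1 h, then stimulated with TNF-α for 4 h; luciferase normalized to β-galactosidase; n=3 independent transfections, mean ± SD.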

[3] = target: RAC-alpha serine/threonine-protein kinase (Homo sapiens) (UniProt P31749); test: Inhibition of AKT phosphorylation in human CL1-0 cells by Western blot; assay type: cell-based
Procedure, shortened: (§2)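 Western blot of CL1-0 cells after 24 h at increasing concentrations; probed for p-Akt, Akt and IκB; 50 µg lysate on 10% SDS-PAGE, HRP secondary, chemiluminescence on film.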

[4] = Cell cycle arrest in human CL1-0 cells assessed as accumulation at G0/G1 phase after 6 hrs by flow cytometry; assay type: functional, cell-based; procedure, shortened: as §1
[5] = Cell cycle arrest in human CL1-0 cells assessed as decrease in accumulation at G0/G1 phase by flow cytometry; assay type: functional, cell-based; conditions: TDE = time-dependent effect; procedure, shortened: as §1
CL1-0 [6] = test: Effect on p27 protein expression in human CL1-0 cells at 0.5 ug/mL after 24 hrs by Western blot; assay type: functional, cell-based
Procedure, shortened: (§3)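 CL1-0 cells exposed to rising concentrations for 24 h, or to 0.5 µg/mL over a time course; 50 µg lysate resolved by 10% SDS-PAGE, blotted, probed with cyclin/CDK-inhibitor antibodies in TBS-Tween/5% milk, HRP secondary, chemiluminescent film detection.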

CL1-0 [7] = test: Increase in IkappaB protein level in human CL1-0 cells by Western blot; assay type: functional, cell-based; procedure, shortened: as §2
[8] = target: T1, Inhibitor of nuclear factor kappa-B kinase subunit beta (Homo sapiens) (UniProt O14920); test: Effect on IKK-beta activity in TNF-alpha-stimulated human CL1-0 cells by Western blot; assay type: cell-based
T1 sequence (whole entry): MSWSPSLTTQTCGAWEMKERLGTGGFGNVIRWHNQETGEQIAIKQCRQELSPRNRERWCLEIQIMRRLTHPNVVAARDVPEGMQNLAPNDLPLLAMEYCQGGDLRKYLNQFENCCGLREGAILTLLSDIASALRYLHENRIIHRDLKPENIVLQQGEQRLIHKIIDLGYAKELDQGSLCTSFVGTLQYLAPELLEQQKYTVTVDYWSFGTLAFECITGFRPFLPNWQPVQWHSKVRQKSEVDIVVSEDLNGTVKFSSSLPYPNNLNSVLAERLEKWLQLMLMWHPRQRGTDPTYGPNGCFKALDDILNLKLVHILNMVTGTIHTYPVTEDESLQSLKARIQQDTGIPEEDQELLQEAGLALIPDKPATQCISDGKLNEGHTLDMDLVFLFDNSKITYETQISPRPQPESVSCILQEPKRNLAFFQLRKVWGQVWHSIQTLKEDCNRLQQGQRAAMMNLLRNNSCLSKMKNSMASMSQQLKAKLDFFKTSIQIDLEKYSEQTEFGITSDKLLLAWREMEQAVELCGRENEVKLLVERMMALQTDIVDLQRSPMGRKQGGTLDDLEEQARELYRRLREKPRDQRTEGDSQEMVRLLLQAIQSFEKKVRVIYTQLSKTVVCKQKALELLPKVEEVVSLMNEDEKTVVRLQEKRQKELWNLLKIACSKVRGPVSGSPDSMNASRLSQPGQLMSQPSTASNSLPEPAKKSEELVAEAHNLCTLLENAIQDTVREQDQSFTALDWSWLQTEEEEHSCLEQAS
Procedure, shortened: (§4)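 CL1-0 cells serum-starved overnight, pretreated with various drug concentrations, then stimulated with TNF-α for 4 h. Lysates (50 µg) resolved by 10% SDS-PAGE, blotted, probed with specific antibodies in TBS pH 7.5/0.05% Tween 20/5% milk, HRP secondaries, chemiluminescent film detection; a representative blot shown.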

[9] = Cell cycle arrest in human CL1-0 cells assessed as accumulation at S phase after 2 hrs by flow cytometry; assay type: functional, cell-based; procedure, shortened: as §1
A549 [10] = test: Decrease in RelA binding affinity to NF-kappaB response element on COX2 promoter in human A549 cells by chromatin immunoprecipitation assay; assay type: functional, cell-based
Procedure, shortened: (§5)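 A549 cells, untreated or treated with drug plus TNF-α for 4 h, cross-linked with 1% formaldehyde (quenched with 0.125 M glycine), lysed, sonicated 12 W for 45 s, immunoprecipitated overnight at 4 °C with anti-RelA, anti-p50 or anti-RelB, collected on protein A/G beads. Cross-links reversed at 65 °C overnight; COX-2 promoter (nt -359 to +106) PCR-amplified 35 cycles, 2% agarose gel, input chromatin as control.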

[11] = Cell cycle arrest in human CL1-0 cells assessed as accumulation at G0/G1 phase after 2 hrs by flow cytometry; assay type: functional, cell-based; procedure, shortened: as §1
CL1-0 [12] = test: Suppression of colony formation of human CL1-0 cells assessed as reduction of cell colonies after 10 to 14 days; assay type: functional, cell-based
[13] = Cell cycle arrest in human CL1-0 cells assessed as accumulation at G2/M phase after 2 hrs by flow cytometry; assay type: functional, cell-based; procedure, shortened: as §1
A549 [14] = test: Decrease in NF-kappaB1 binding affinity to NF-kappaB response element on COX2 promoter in human A549 cells by chromatin immunoprecipitation assay; assay type: functional, cell-based; procedure, shortened: as §5
[15] = target: RAC-alpha serine/threonine-protein kinase (Homo sapiens) (UniProt P31749); test: Inhibition of TNF-alpha-induced AKT activation in human CL1-0 cells by Western blot; assay type: cell-based
Procedure, shortened: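 CL1-0 (and A549) cells serum-starved overnight, pretreated at various concentrations, then TNF-α stimulated for 4 h; extracts immunoblotted for p-Akt, Akt, IKKα, p-IKKα/β; representative blot shown.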

CL1-0 [16] = test: Induction of cyclin D1 protein accumulation in human CL1-0 cells at 0.5 ug/mL after 24 hrs by Western blot; assay type: functional, cell-based; procedure, shortened: as §3
[17] = Cell cycle arrest in human CL1-0 cells assessed as accumulation at G0/G1 phase after 16 hrs by flow cytometry; assay type: functional, cell-based; procedure, shortened: as §1
CL1-0 [18] = test: Decrease in RelA protein level in TNF-alpha-stimulated human CL1-0 cells by Western blot; assay type: functional, cell-based; procedure, shortened: as §4
CL1-0 [19] = test: Induction of cyclin B1 protein accumulation in human CL1-0 cells at 0.5 ug/mL after 24 hrs by Western blot; assay type: functional, cell-based; procedure, shortened: as §3
CL1-0 [20] = test: Effect on cyclin A protein expression in human CL1-0 cells at 0.5 ug/mL after 24 hrs by Western blot; assay type: functional, cell-based; procedure, shortened: as §3
A549 [21] = test: Decrease in […] binding affinity to NF-kappaB response element on COX2 promoter in human A549 cells at >0.25 ug/mL by chromatin immunoprecipitation assay; assay type: functional, cell-based; procedure, shortened: as §5
CL1-0 [22] = test: Decrease in IkappaB protein level in TNF-alpha-stimulated human CL1-0 cells by Western blot; assay type: functional, cell-based; procedure, shortened: as §4
[23] = Cell cycle arrest in human CL1-0 cells assessed as increase in accumulation at G2/M phase by flow cytometry; assay type: functional, cell-based; conditions: TDE = time-dependent effect; procedure, shortened: as §1

Sequence of RAC-alpha serine/threonine-protein kinase (Homo sapiens) (P31749 whole entry): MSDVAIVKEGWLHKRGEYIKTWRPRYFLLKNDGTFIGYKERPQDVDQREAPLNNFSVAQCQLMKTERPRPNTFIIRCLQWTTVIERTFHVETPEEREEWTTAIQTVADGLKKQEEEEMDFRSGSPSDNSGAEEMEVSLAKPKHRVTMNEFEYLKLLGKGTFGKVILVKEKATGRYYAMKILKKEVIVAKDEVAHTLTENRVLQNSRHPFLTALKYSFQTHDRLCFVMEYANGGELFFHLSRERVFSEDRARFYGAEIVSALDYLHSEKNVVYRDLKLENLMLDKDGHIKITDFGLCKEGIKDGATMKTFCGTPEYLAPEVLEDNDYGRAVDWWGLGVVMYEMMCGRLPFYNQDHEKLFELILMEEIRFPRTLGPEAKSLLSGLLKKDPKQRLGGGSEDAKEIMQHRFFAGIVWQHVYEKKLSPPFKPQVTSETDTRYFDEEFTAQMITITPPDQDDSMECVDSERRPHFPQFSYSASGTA

With `COc1ccc2c(CN3CCC(CO)CC3)cc3cc4c(cc3c2c1)OCO4` the Activity [1] was 41.7%, the Activity (CL1-0 [2]) was “Dose-dependent effect” and the Activity [3] was “Dose-dependent effect”. For the same compound, the Activity [4] was 52.5%, the Activity [5] was “tde” and the Activity (CL1-0 [6]) was “inactive”. The Activity (CL1-0 [7]) was “Dose-dependent effect”, the Activity [8] was “inactive” and the Activity [9] was 15.1%. For the same compound, the Activity (A549 [10]) was “Active”, the Activity [11] was 53.7% and the Activity (CL1-0 [12]) was “Dose-dependent effect”. The Activity [13] was 25.4%, the Activity (A549 [14]) was “Active” and the Activity [15] was “Active”. The Activity (CL1-0 [16]) was “Active”, the Activity [17] was 20.4% and the Activity (CL1-0 [18]) was “Active”. For the same compound, the Activity (CL1-0 [19]) was “Active”, the Activity (CL1-0 [20]) was “inactive” and the Activity (A549 [21]) was “Active”. For the same compound, the Activity (CL1-0 [22]) was “Active” and the Activity [23] was “tde”.
